# PAFAH2 inh: PAFAH2 (human) inhibition. recombinant PAFAH2, FP-rhodamine activity probe, fluorescence polarization. Q99487. 340,000 tested, 0.99% active. inhibition, % at 3.39 µM;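 active = inhibition above the mean over all tested compounds plus 3 SD, cut at about 30% in these data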;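 also: inhibitors block probe labeling of enzyme so polarization drops; 0% = enzyme with DMSO and 100% = wells lacking PAFAH2 protein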
# PAFAH1B3 inh: PAFAH1B3 (human) inhibition; 340,000 tested, 0.28% active; recombinant PAFAH1B3, FP-rhodamine probe, fluorescence polarization; Q15102; AID 492972; inhibition, % at 3.39 µM;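 active = inhibition above the screen-wide average of all tested compounds plus 3 SD, cut at about 25% in these data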;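 also: 0% = enzyme with DMSO only and 100% = wells lacking PAFAH1B3 protein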
# Target sequence (Q15102 whole entry, looked up): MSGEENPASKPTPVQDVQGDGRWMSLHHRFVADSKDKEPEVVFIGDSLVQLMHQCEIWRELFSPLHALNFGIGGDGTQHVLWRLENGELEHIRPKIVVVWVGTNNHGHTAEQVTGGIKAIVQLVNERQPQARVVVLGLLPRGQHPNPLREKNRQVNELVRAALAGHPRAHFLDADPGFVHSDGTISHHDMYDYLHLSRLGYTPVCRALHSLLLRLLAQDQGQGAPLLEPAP
# Apaf1 inhib: blocks human Apaf-1 apoptosome activity; O14727; reconstituted apoptosome caspase-3 activity, DEVD-Rh110 fluorescence; inhibition, % at 20 µM; 330,000 tested, 0.71% active; AID 489030; active = inhibition of at least 40% at 20 µM;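 also: plate controls were DMSO wells for no effect and DEVD-CHO caspase inhibitor wells for full effect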
#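 System: Apoptosome proteins | Medium: Hepes pH 7.5 with detergent and BSA | Also added: Cytochrome c trigger plus (Z-DEVD)2-Rh110 caspase-3 substrate | Incubation: 30 min compound preincubation, 50 min activation, room temperature | Detection: Rhodamine 110 fluorescence at Ex 480/Em 540 nm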
# PAFAH1B2 inh: inhibitors of human PAFAH1B2; P68402; recombinant PAFAH1B2, FP-rhodamine activity probe, fluorescence polarization; inhibition, % at 3.39 µM; 340,000 tested, 1.2% active;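 active = inhibition above the mean of all tested compounds plus 3 SD, cut at about 24% in these data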;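 also: 0% = enzyme with DMSO and 100% = wells lacking PAFAH1B2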
# Target sequence (P68402 whole entry, looked up): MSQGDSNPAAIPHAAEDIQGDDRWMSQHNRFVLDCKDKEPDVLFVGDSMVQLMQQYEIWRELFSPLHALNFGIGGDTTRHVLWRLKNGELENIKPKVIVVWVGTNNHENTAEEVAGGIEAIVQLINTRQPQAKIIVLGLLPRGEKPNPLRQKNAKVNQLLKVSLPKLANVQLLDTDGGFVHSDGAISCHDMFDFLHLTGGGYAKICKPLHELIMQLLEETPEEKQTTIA
# pPAFAH FP inh: pPAFAH (human) enzyme inhibition. inhibition, % at 3.39 µM. Q13093. 330,000 tested, 1.5% active. recombinant pPAFAH, FP-rhodamine probe fluorescence polarization;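 active = inhibition above the mean inhibition across the screen plus 3 SD, cut at about 25% in these data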;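 also: inhibitors block binding of the rhodamine activity-based probe so polarization drops; 0% = enzyme with DMSO and 100% = wells lacking pPAFAH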
# * marks the source's active call; other numbers are inactive results; . = no result given. Sampled rows, rich in hits. Any-hit rate of the full collection: about 3.1%.
SMILES,PAFAH2 inh,PAFAH1B3 inh,Apaf1 inhib,PAFAH1B2 inh,pPAFAH FP inh
O=C1C=CC(=C(c2ccc(O)cc2)c2ccc(O)cc2)C=C1,-1,10,0,24*,5
O=C(Nc1ccccc1N1CCCC1)C1CCCO1 (configuration not stated),7,-6,-3,3,.
O=C(CCN1CCCO1)NC1CCCc2c1cnn2-c1ccccc1F (configuration not stated),-3,4,-10,2,3
CCOC(=O)C1=C(C)N=c2s/c(=C/c3ccco3)c(=O)n2C1c1cccc(OC)c1 (configuration not stated),.,.,30,.,33*
Cc1c(C(c2ccccc2)c2c(C)n(C)n(-c3ccccc3)c2=O)c(=O)n(-c2ccccc2)n1C,-2,8,-1,3,-1
O=C(COC(=O)CNC(=O)c1ccccc1)NC1CCCCC1,1,6,9,3,-1
Cc1cc(N2CCCC2)c(C)cc1C=O,8,4,12,0,4
Cc1cc(N2CCN(C)CC2)ccc1NC(=O)c1ccc(-c2ccc(Cl)cc2)o1,2,-5,42*,2,19
Cc1cccc(OCCC(=O)NNC(=O)c2ccoc2C)c1,2,0,5,4,-5
COc1cc(OC)cc(C(=O)OCC(=O)Nc2cccc(S(=O)(=O)NC3=NCCCCC3)c2)c1,-7,8,2,8,2
CC(=O)N1CCOc2ccc(S(=O)(=O)NCCc3ccccc3)cc21,3,3,3,7,5
C#CCOCCOCCOCCNc1nc(N2CCN(C(=O)[C@H](CCCCN)n3cc([C@@H](N)C(C)CC)nn3)CC2)nc(N2CCN(C(=O)[C@H](CCCCN)n3cc([C@@H](N)CO)nn3)CC2)n1 (some centres not stated),.,.,-11,.,1
CCOc1ccc(C2=Nn3c(CC)nnc3SC2)cc1,9,0,4,0,3
O=C(/C=C/c1ccc(S(=O)(=O)NCc2ccco2)cc1)NCc1ccccc1Cl,-4,4,15,7,32*
CC1(OC(=O)CCc2ccccc2)C(=O)C=C2C=C(c3ccc(C#N)cc3)N(Cc3ccco3)C=C2C1=O (configuration not stated),-3,-6,14,4,33*
O=C(CNc1cccc2ccccc12)N/N=C/C=C/c1ccco1,6,11,18,7,10
O=C1C2C3C=CC(C3)C2C(=O)N1CNc1ccc(O)cc1 (configuration not stated),.,.,94*,.,23
O=C(NCC1CCCO1)C(=O)N/N=C/c1ccc(OCc2ccccc2Cl)cc1 (configuration not stated),5,6,4,3,30*
CCCCCCSc1nc(O)c(C2OC(=O)c3c2ccc(OC)c3OC)c(=O)n1CC (configuration not stated),15,3,4,24,31*
Cc1ccc(-c2cnc(C3CC3)o2)cc1S(=O)(=O)Nc1ccccc1,12,1,15,-4,31*
CN(C)C(=O)CCc1ccc2c3c([nH]c2c1)[C@]1(C)[C@@H](C(=O)N2CCCCC2)C[C@H](CC(=O)NCCN2CCOCC2)C(=O)N1CC3,1,8,19,-1,-6
CN(C(=O)CSc1nc(-c2ccc(C(C)(C)C)cc2)c(C#N)c(=O)[nH]1)C1CCCCC1,6,3,37,31*,18
COc1ccc2c(n1)Sc1nc3ccccc3nc1N2,-8,8,.,6,1
N#Cc1c(Nc2cccc(F)c2)sc2c(O)cc(=O)[nH]c12,.,.,13,.,25*
COc1cc2c3nnc(-c4ccc(F)cc4)c-3cn(Cc3cccc(C)c3)c2cc1OC,1,5,53*,1,4
SMILES,PAFAH2 inh,PAFAH1B3 inh,Apaf1 inhib,PAFAH1B2 inh,pPAFAH FP inh
CC(C)(C)c1ccc(OCCC(=O)OCC(=O)NCc2ccccc2)cc1,0,-1,28,7,26*
Cc1nnc(NC(=O)CCSc2ccccc2)s1,0,13,-1,27*,-1
CN1N=C(C(=O)N=c2sc3ccccc3n2C)CCC1=O,-5,7,.,-1,.
Cc1ccc(-c2cn(-c3ccccc3)c(SCC(N)=O)n2)cc1C,8,2,9,-4,30*
Cc1ccccc1C(=O)N1CCC(C(=O)N(C)CCOc2ccccc2)CC1,2,2,27,5,6
O=C(O)c1cccc(-n2cccc2/C=C/[N+](=O)[O-])c1,25,19,-3,6,29*
COc1ccc(CNc2oc(COc3ccc(Cl)cc3)nc2C#N)cc1,-6,-4,17,28*,-4
O=C(Nc1ccc2nc(-c3ccco3)c(-c3ccco3)nc2c1)N1CCCCCC1,.,.,57*,.,69*
COC1=C(Br)C(=O)c2ncccc2C1=O,48*,58*,.,17,.
C=C1CCC[C@]2(C)C[C@H]3OC(=O)C(CN4CCCCC4CO)[C@H]3CC12 (some centres not stated),44*,5,6,36*,-1
CC(NS(=O)(=O)c1ccc(OCC(=O)NCc2cccnc2)cc1)c1ccccc1 (configuration not stated),-4,2,-8,11,9
CC(C)(C)C(=O)Nc1cc(C(F)(F)F)ccc1N1CCOCC1,3,-2,-1,2,5
CCCCN(Cc1nc2ccccc2c(=O)[nH]1)C(=O)c1nn(C)c(=O)c2ccccc12,81*,76*,4,42*,.
CC(Nc1nc(-c2cccnc2)nc2ccccc12)c1ccc(F)cc1 (configuration not stated),0,1,24,3,-4
CCc1cc(Cn2nc(-c3ccccc3)cc2C(=O)NCc2ccccc2OC)on1,-8,3,18,0,-8
CCN(CC)c1ccc(/C=N/NC(=O)c2nnn(-c3nonc3N)c2C(C)C)c(O)c1,11,12,13,13,28*
Cc1ccc(S(=O)(=O)NCCNC(=O)c2ccc(C)nc2)cc1,6,10,-1,3,0
CCOc1ccc(N(CC)C(=O)COc2cc(=O)n(C)c3ccccc23)cc1,1,2,-2,8,28*
COc1ccccc1OCC(=O)NCC1CCCN(C(=O)c2ccccc2C(C)=O)C1 (configuration not stated),1,7,0,-2,2
O=C(NC1CCSC1=O)C1CC(=O)N(c2ccc(F)cc2)C1 (configuration not stated),-1,6,3,7,-3
CN1CCN(C2=C(Cl)C(=O)C(c3cnc(N4CCCCC4)s3)=C(Cl)C2=O)CC1,10,18,84*,15,41*
Nc1cccnc1Sc1cccc(Cl)c1,-3,10,76*,1,5
Cc1ccc(OCC(=O)NCc2cccnc2)cc1,-3,8,-2,2,6
Cc1ccc2[nH]c(C(=O)O)c(NC(=O)[C@@H]3C[C@@H]3c3ccccc3)c2c1,7,3,-2,31*,7

# Screens: PubChem, several laboratories
